ChEMBL document CHEMBL1125434, “Preparation and in vitro and in vivo evaluation of quinolones with selective activity against gram-positive organisms” (1992)
≈ marks a conversion by molar mass, not a printed value.

What was measured:
Format in all cases: functional
[1] = test system: Staphylococcus epidermidis; experiment: In vitro minimum inhibitory concentration against Staphylococcus epidermidis 3159 using brain-heart infusion agar
In short: (§1)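 Overnight cultures were grown in BHI broth at 36 °C. Twofold dilutions of a 2000 µg/mL stock were made in BHI agar, giving 200–0.005 µg/mL. Plates received about 10^4 organisms and were incubated for 18 h at 36 °C. MIC was the lowest concentration with no visible growth on the plate.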

Pseudomonas aeruginosa [2] = experiment: In vitro minimum inhibitory concentration against Pseudomonas aeruginosa K799 / WT using brain-heart infusion agar; in short: as §1
Escherichia coli = experiment: In vitro minimum inhibitory concentration against Escherichia coli Juhl using brain-heart infusion agar; in short: as §1
Staphylococcus aureus [3] = experiment: In vitro minimum inhibitory concentration against Staphylococcus aureus CMX 553 using brain-heart infusion agar; in short: as §1
Enterococcus faecium = experiment: In vitro minimum inhibitory concentration against Enterococcus faecium ATCC 8043 using brain-heart infusion agar; in short: as §1
Klebsiella aerogenes = experiment: In vitro minimum inhibitory concentration against Enterobacter aerogenes ATCC 13048 using brain-heart infusion agar; in short: as §1
Acinetobacter = experiment: In vitro minimum inhibitory concentration against Acinetobacter CMX 669 using brain-heart infusion agar; in short: as §1
Streptococcus agalactiae = experiment: In vitro minimum inhibitory concentration against Streptococcus agalactiae CMX 508 using brain-heart infusion agar; in short: as §1
Streptococcus pyogenes = experiment: In vitro minimum inhibitory concentration against Streptococcus pyogenes 930 using brain-heart infusion agar; in short: as §1
Pseudomonas aeruginosa [4] = experiment: In vitro minimum inhibitory concentration against Pseudomonas aeruginosa A5007 using brain-heart infusion agar; in short: as §1
Klebsiella pneumoniae = experiment: In vitro minimum inhibitory concentration against Klebsiella pneumoniae 8045 using brain-heart infusion agar; in short: as §1
Streptococcus equinus = experiment: In vitro minimum inhibitory concentration against Streptococcus bovis A5169 using brain-heart infusion agar; in short: as §1
Staphylococcus aureus [5] = experiment: In vitro minimum inhibitory concentration against Staphylococcus aureus A 5177 using brain-heart infusion agar; in short: as §1
Staphylococcus aureus [6] = experiment: In vitro minimum inhibitory concentrationp against Staphylococcus aureus ATCC 6538P using brain-heart infusion agar; in short: as §1

MIC [1]: 0.39 µg/mL (≈ 0.934 µM)
MIC (Pseudomonas aeruginosa [2]): 0.78 µg/mL (≈ 1.87 µM)
MIC (Escherichia coli): 0.1 µg/mL (≈ 0.24 µM)
MIC (Staphylococcus aureus [3]): 0.39 µg/mL (≈ 0.934 µM)
MIC (Enterococcus faecium): 0.78 µg/mL (≈ 1.87 µM)
MIC (Klebsiella aerogenes): 0.39 µg/mL (≈ 0.934 µM)
MIC (Acinetobacter): 0.78 µg/mL (≈ 1.87 µM)
MIC (Streptococcus agalactiae): 0.78 µg/mL (≈ 1.87 µM)
MIC (Streptococcus pyogenes): 0.39 µg/mL (≈ 0.934 µM)
MIC (Pseudomonas aeruginosa [4]): 0.78 µg/mL (≈ 1.87 µM)
MIC (Klebsiella pneumoniae): 0.1 µg/mL (≈ 0.24 µM)
MIC (Streptococcus equinus): 1.56 µg/mL (≈ 3.74 µM)
MIC (Staphylococcus aureus [5]): 0.39 µg/mL (≈ 0.934 µM)
MIC (Staphylococcus aureus [6]): 0.1 µg/mL (≈ 0.24 µM)
Compound: NC1CCN(c2cc3c(cc2F)c(=O)c(C(=O)O)cn3-c2ccc(F)cc2F)CC1
